The source of these data is ChEMBL document CHEMBL1152473, “Synthesis, characterization and antibacterial activity of some triazole Mannich bases carrying diphenylsulfone moieties” (2009).

Molecules are shown by their SMILES. ≈ marks a conversion by molar mass, not a printed value. Calls of active or inactive are those of the source. The calls are words filed in the database; no cut-off is given here. Some results are limits rather than exact numbers.

Holding throughout (format): functional
One assay has as its system Enterococcus faecalis. The assay is described as follows: Antibacterial activity against Enterococcus faecalis ATCC 19433 after 18 to 24 hrs by liquid broth method. The method in brief: (§1)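 Serial two-fold dilution in liquid broth in 96-well plates. Compounds were added from DMSO stock solutions to give final levels of 1024, 512, 256, 128, 64, 32, 16, 8, 4 and 2 (unit as printed unclear). Plates were incubated at 37 °C for 18–24 h.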

Assay [1] has as its system Staphylococcus epidermidis. The assay is described as follows: Antibacterial activity against Staphylococcus epidermidis ATCC 14990 after 18 to 24 hrs by liquid broth method. The method, boiled down: as §1
Another assay concerns Citrobacter freundii. The assay is described as follows: Antibacterial activity against Citrobacter freundii ATCC 8090 after 18 to 24 hrs by liquid broth method. The method, boiled down: as §1
Another assay relates to Acinetobacter baumannii. The experiment in a line: Antibacterial activity against Acinetobacter baumannii ATCC 19606 after 18 to 24 hrs by liquid broth method. The conditions noted are these: ATCC 19606 = CIP 70.34 = JCM 6841. The method, boiled down: as §1
A further assay deals with Pseudomonas aeruginosa. The assay is described as follows: Antibacterial activity against Pseudomonas aeruginosa ATCC 9027 after 18 to 24 hrs by liquid broth method. The method, boiled down: as §1
The test system of another assay is Staphylococcus aureus. The experiment in a line: Antibacterial activity against Staphylococcus aureus ATCC 12600 after 18 to 24 hrs by liquid broth method. The method in brief: as §1
For the next assay, the system named is Bacillus subtilis. The assay is described as follows: Antibacterial activity against Bacillus subtilis ATCC 6633 after 18 to 24 hrs by liquid broth method. The method, boiled down:
as §1

As for `O=S(=O)(c1ccccc1)c1ccc(-c2n[nH]c(=S)n2/N=C/c2ccco2)cc1`, the MIC result (with Enterococcus faecalis; in assay [1]; in the assay on Citrobacter freundii; in the assay with Bacillus subtilis) was “inactive” each time. The MIC (usually the lowest concentration found to suppress growth) against Acinetobacter baumannii amounted to 128 µg/mL (≈ 312 µM); against Pseudomonas aeruginosa it was 256 µg/mL (≈ 624 µM); against Staphylococcus aureus it was 512 µg/mL (≈ 1250 µM).

For the molecule `CN(C)c1ccc(/C=N/n2c(-c3ccc(S(=O)(=O)c4ccccc4)cc3)nn(CN3CCOCC3)c2=S)cc1`, the minimal inhibitory concentration (MIC) against Enterococcus faecalis was above 1020 µg/mL; against Acinetobacter baumannii, 1020 µg/mL (≈ 1820 µM); against Pseudomonas aeruginosa, above 1020 µg/mL; against Staphylococcus aureus, 1020 µg/mL (≈ 1820 µM); in the assay with Bacillus subtilis, 512 µg/mL (≈ 910 µM). The MIC result (in assay [1]; in the assay on Citrobacter freundii) was “inactive” in each case.

On to `CCCn1c(-c2ccc(S(=O)(=O)c3ccc(Cl)cc3)cc2)nn(CN2CCOCC2)c1=S`, for which the MIC with Enterococcus faecalis was 1020 µg/mL (≈ 2080 µM); in the assay with Citrobacter freundii, 256 µg/mL (≈ 519 µM); against Acinetobacter baumannii, above 1020 µg/mL; in the assay with Pseudomonas aeruginosa it was above 1020 µg/mL; with Bacillus subtilis it was above 1020 µg/mL. Besides, the MIC result (in assay [1]; with Staphylococcus aureus) was “inactive” throughout.

On to `CCCn1c(-c2ccc(S(=O)(=O)c3ccccc3)cc2)nn(CN2CCOCC2)c1=S`, for which the MIC is 1020 µg/mL (≈ 2230 µM) against Enterococcus faecalis; above 1020 µg/mL in assay [1]; 512 µg/mL (≈ 1120 µM) against Citrobacter freundii; above 1020 µg/mL with Acinetobacter baumannii; above 1020 µg/mL against Pseudomonas aeruginosa; above 1020 µg/mL in the assay on Bacillus subtilis. Besides, in the assay on Staphylococcus aureus, the MIC entry was “inactive”.

As to `COc1ccccc1/C=N/n1c(-c2ccc(S(=O)(=O)c3ccccc3)cc2)nn(CN2CCOCC2)c1=S`, the MIC against Enterococcus faecalis is above 1020 µg/mL; with Acinetobacter baumannii, 512 µg/mL (≈ 931 µM); in the assay with Pseudomonas aeruginosa, above 1020 µg/mL; in the assay on Staphylococcus aureus, 512 µg/mL (≈ 931 µM); with Bacillus subtilis it was 512 µg/mL (≈ 931 µM). In addition, the MIC entry (in assay [1]; in the assay with Citrobacter freundii) was “inactive” in each case.

As for `O=S(=O)(c1ccccc1)c1ccc(-c2nn(CN3CCOCC3)c(=S)n2/N=C/c2ccco2)cc1`, the MIC against Enterococcus faecalis is 512 µg/mL (≈ 1000 µM); in the assay with Citrobacter freundii it was above 1020 µg/mL; in the assay with Acinetobacter baumannii it was 512 µg/mL (≈ 1000 µM); against Pseudomonas aeruginosa, 512 µg/mL (≈ 1000 µM); against Staphylococcus aureus it was 512 µg/mL (≈ 1000 µM); with Bacillus subtilis it was 1020 µg/mL (≈ 2010 µM). The MIC result in assay [1] is “inactive”.

Turning to `CCCn1c(S)nnc1-c1ccc(S(=O)(=O)c2ccc(Br)cc2)cc1`, the MIC in the assay with Enterococcus faecalis was above 1020 µg/mL; in the assay with Citrobacter freundii, 256 µg/mL (≈ 584 µM); in the assay with Acinetobacter baumannii, 1020 µg/mL (≈ 2340 µM); against Staphylococcus aureus it was 256 µg/mL (≈ 584 µM); against Bacillus subtilis it was 1020 µg/mL (≈ 2340 µM). Moreover, the MIC result (in assay [1]; with Pseudomonas aeruginosa) was “inactive” throughout.

In the case of `O=[N+]([O-])c1cccc(/C=N/n2c(-c3ccc(S(=O)(=O)c4ccccc4)cc3)n[nH]c2=S)c1`, the MIC result (in the assay with Enterococcus faecalis; in assay [1]; in the assay with Citrobacter freundii) was “inactive” each time. Also, the MIC against Acinetobacter baumannii is 1020 µg/mL (≈ 2200 µM); in the assay on Pseudomonas aeruginosa, 512 µg/mL (≈ 1100 µM); against Staphylococcus aureus, 256 µg/mL (≈ 550 µM); against Bacillus subtilis it was 512 µg/mL (≈ 1100 µM).

With `Nn1c(-c2ccc(S(=O)(=O)c3ccccc3)cc2)n[nH]c1=S`, the MIC in the assay on Enterococcus faecalis was above 1020 µg/mL; in assay [1], 128 µg/mL (≈ 385 µM); against Citrobacter freundii, above 1020 µg/mL; against Acinetobacter baumannii, 512 µg/mL (≈ 1540 µM); against Pseudomonas aeruginosa, above 1020 µg/mL; in the assay with Staphylococcus aureus, 512 µg/mL (≈ 1540 µM). For the same molecule, inhibition of growth against Bacillus subtilis (MIC) required 1020 µg/mL (≈ 3080 µM).

On to `CN(C)c1ccc(/C=N/n2c(-c3ccc(S(=O)(=O)c4ccccc4)cc3)n[nH]c2=S)cc1`, for which the MIC result (in the assay on Enterococcus faecalis; in assay [1]; in the assay on Citrobacter freundii) was “inactive” throughout. Further, the MIC is 512 µg/mL (≈ 1100 µM) against Acinetobacter baumannii, above 1020 µg/mL in the assay with Pseudomonas aeruginosa, 1020 µg/mL (≈ 2210 µM) in the assay with Staphylococcus aureus and 64 µg/mL (≈ 138 µM) against Bacillus subtilis.

With `O=S(=O)(c1ccc(Cl)cc1)c1ccc(-c2n[nH]c(=S)n2/N=C/c2ccccc2)cc1`, the MIC entry in the assay on Enterococcus faecalis, in the assay with Citrobacter freundii and with Bacillus subtilis was “inactive” in each case. Also, the MIC is 1020 µg/mL (≈ 2250 µM) in assay [1], 512 µg/mL (≈ 1130 µM) in the assay with Acinetobacter baumannii, 512 µg/mL (≈ 1130 µM) against Pseudomonas aeruginosa and 1020 µg/mL (≈ 2250 µM) with Staphylococcus aureus.

Regarding `O=S(=O)(c1ccccc1)c1ccc(-c2nn(CN3CCOCC3)c(=S)n2/N=C/c2ccccc2)cc1`, the MIC in the assay on Enterococcus faecalis is 1020 µg/mL (≈ 1970 µM); in the assay on Citrobacter freundii, above 1020 µg/mL; against Acinetobacter baumannii, above 1020 µg/mL; in the assay with Pseudomonas aeruginosa, above 1020 µg/mL; in the assay with Staphylococcus aureus it was 512 µg/mL (≈ 985 µM); in the assay on Bacillus subtilis it was 512 µg/mL (≈ 985 µM). Moreover, the MIC result in assay [1] is “inactive”.

With `O=C(N[C@H](CO)[C@H](O)c1ccc([N+](=O)[O-])cc1)C(Cl)Cl` [CHLORAMPHENICOL], the MIC stood at 64 µg/mL (≈ 198 µM) in the assay on Enterococcus faecalis; 64 µg/mL (≈ 198 µM) in assay [1]; 128 µg/mL (≈ 396 µM) with Citrobacter freundii; 128 µg/mL (≈ 396 µM) against Acinetobacter baumannii; 64 µg/mL (≈ 198 µM) in the assay on Pseudomonas aeruginosa; 64 µg/mL (≈ 198 µM) in the assay with Staphylococcus aureus. The molecule also registered an MIC against Bacillus subtilis of 64 µg/mL (≈ 198 µM).

As for `Nn1c(-c2ccc(S(=O)(=O)c3ccc(Cl)cc3)cc2)n[nH]c1=S`, the MIC result in the assay with Enterococcus faecalis and with Pseudomonas aeruginosa was “inactive” in each case. Also, the minimal inhibitory concentration (MIC) in assay [1] came to 512 µg/mL (≈ 1400 µM); against Citrobacter freundii, 1020 µg/mL (≈ 2790 µM); against Acinetobacter baumannii, 128 µg/mL (≈ 349 µM); against Staphylococcus aureus it was 1020 µg/mL (≈ 2790 µM); with Bacillus subtilis it was 1020 µg/mL (≈ 2790 µM).

Take `CCCn1c(-c2ccc(S(=O)(=O)c3ccc(Br)cc3)cc2)nn(CN2CCOCC2)c1=S`: the MIC with Enterococcus faecalis was 512 µg/mL (≈ 953 µM); in the assay with Citrobacter freundii it was 256 µg/mL (≈ 476 µM); in the assay on Acinetobacter baumannii it was above 1020 µg/mL; with Pseudomonas aeruginosa it was above 1020 µg/mL; with Bacillus subtilis, above 1020 µg/mL. The MIC entry (in assay [1]; in the assay on Staphylococcus aureus) was “inactive” in each case.

As for `COc1ccccc1/C=N/n1c(-c2ccc(S(=O)(=O)c3ccccc3)cc2)n[nH]c1=S`, the MIC result (in the assay with Enterococcus faecalis; in assay [1]; in the assay with Citrobacter freundii) was “inactive” each time. In addition, the MIC turned out to be 256 µg/mL (≈ 568 µM) in the assay on Acinetobacter baumannii, 512 µg/mL (≈ 1140 µM) against Pseudomonas aeruginosa, 128 µg/mL (≈ 284 µM) with Staphylococcus aureus and 128 µg/mL (≈ 284 µM) with Bacillus subtilis.

For the molecule `O=S(=O)(c1ccc(Cl)cc1)c1ccc(-c2nn(CN3CCOCC3)c(=S)n2/N=C/c2ccccc2)cc1`, the MIC against Enterococcus faecalis came out at 512 µg/mL (≈ 924 µM); against Acinetobacter baumannii it was 1020 µg/mL (≈ 1850 µM); with Pseudomonas aeruginosa, 1020 µg/mL (≈ 1850 µM); in the assay on Staphylococcus aureus, 1020 µg/mL (≈ 1850 µM). Besides, the MIC entry (in assay [1]; in the assay on Citrobacter freundii; in the assay with Bacillus subtilis) was “inactive” in each case.

With `CCCn1c(S)nnc1-c1ccc(S(=O)(=O)c2ccccc2)cc1`, the minimum inhibitory concentration (MIC) (in the assay on Enterococcus faecalis; in assay [1]; in the assay with Citrobacter freundii; with Acinetobacter baumannii; with Pseudomonas aeruginosa; with Staphylococcus aureus) was above 1020 µg/mL each time. The same molecule showed an MIC in the assay with Bacillus subtilis above 1020 µg/mL.

On to `CCCn1c(S)nnc1-c1ccc(S(=O)(=O)c2ccc(Cl)cc2)cc1`, for which the MIC against Enterococcus faecalis is above 1020 µg/mL; in the assay on Citrobacter freundii, 512 µg/mL (≈ 1300 µM); in the assay with Acinetobacter baumannii it was above 1020 µg/mL; with Staphylococcus aureus, 512 µg/mL (≈ 1300 µM); with Bacillus subtilis, 1020 µg/mL (≈ 2600 µM). The MIC entry (in assay [1]; with Pseudomonas aeruginosa) was “inactive” each time.

As to `O=S(=O)(c1ccccc1)c1ccc(-c2n[nH]c(=S)n2/N=C/c2ccccc2)cc1`, the MIC entry in the assay with Enterococcus faecalis, with Citrobacter freundii and in the assay with Bacillus subtilis was “inactive” each time. Further, the minimal inhibitory concentration (MIC) in assay [1] is above 1020 µg/mL; against Acinetobacter baumannii it was above 1020 µg/mL; against Pseudomonas aeruginosa, 1020 µg/mL (≈ 2440 µM); against Staphylococcus aureus, 512 µg/mL (≈ 1220 µM).

For the molecule `O=[N+]([O-])c1cccc(/C=N/n2c(-c3ccc(S(=O)(=O)c4ccccc4)cc3)nn(CN3CCOCC3)c2=S)c1`, the MIC was found to be 1020 µg/mL (≈ 1810 µM) with Enterococcus faecalis; 512 µg/mL (≈ 907 µM) in the assay on Acinetobacter baumannii; 1020 µg/mL (≈ 1810 µM) against Pseudomonas aeruginosa; 512 µg/mL (≈ 907 µM) in the assay on Staphylococcus aureus; 1020 µg/mL (≈ 1810 µM) in the assay on Bacillus subtilis. The MIC entry (in assay [1]; in the assay on Citrobacter freundii) was “inactive” throughout.
